Measurements as given in ChEMBL document CHEMBL1145135, “Structure-activity relationships of the p38alpha MAP kinase inhibitor 1-(5-tert-butyl-2-p-tolyl-2H-pyrazol-3-yl)-3-[4-(2-morpholin-4-yl-ethoxy)naph- thalen-1-yl]urea (BIRB 796)” (J Med Chem, 2003).
The source made the active and inactive calls. The calls are words filed in the database; no cut-off is given here.

How the values were obtained:
[1] = target: Tumor necrosis factor (Mus musculus) (UniProt P06804); experiment: Tested for inhibition of Tumor necrosis factor, alpha in LPS-stimulated mice at a dose of 10 mg/kg; Not statistically significant.; settings: at 10 mg/kg
Sequence of Tumor necrosis factor (Mus musculus) (P06804 whole entry, looked up): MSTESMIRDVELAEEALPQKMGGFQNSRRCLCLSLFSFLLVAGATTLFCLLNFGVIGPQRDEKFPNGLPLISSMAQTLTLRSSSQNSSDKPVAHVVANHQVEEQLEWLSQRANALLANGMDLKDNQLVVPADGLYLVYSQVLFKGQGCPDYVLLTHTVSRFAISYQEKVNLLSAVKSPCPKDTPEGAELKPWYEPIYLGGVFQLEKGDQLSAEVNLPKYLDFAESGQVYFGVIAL

[2] = target: Mitogen-activated protein kinase 14 (Mus musculus) (UniProt P47811)
Sequence of Mitogen-activated protein kinase 14 (Mus musculus) (P47811 whole entry): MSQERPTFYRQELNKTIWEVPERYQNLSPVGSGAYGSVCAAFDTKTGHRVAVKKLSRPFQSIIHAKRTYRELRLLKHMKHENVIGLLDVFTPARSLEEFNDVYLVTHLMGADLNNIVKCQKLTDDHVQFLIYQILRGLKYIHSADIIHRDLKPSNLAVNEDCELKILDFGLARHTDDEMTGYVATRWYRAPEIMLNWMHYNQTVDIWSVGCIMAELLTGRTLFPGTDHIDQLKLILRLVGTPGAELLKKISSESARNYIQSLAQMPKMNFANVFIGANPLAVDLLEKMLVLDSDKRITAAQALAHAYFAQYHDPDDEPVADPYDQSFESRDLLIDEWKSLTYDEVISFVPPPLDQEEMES

[3] = Tested for plasma level after 90 min of 30 mg/kg dose administered in mice; format: ADME, organism-based; parameters: dose 30 mg/kg; settings: mouse, read-out: Activity
Method in brief: (§1)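 Plasma compound concentration (ng/mL) measured 90 min after oral dosing in LPS-stimulated mice at 10 or 30 mg/kg.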

[4] = target: Tumor necrosis factor (Mus musculus) (UniProt P06804); experiment: Tested for inhibition of Tumor necrosis factor, alpha in LPS-stimulated mice at a dose of 30 mg/kg
[5] = target: T1, Tumor necrosis factor (Homo sapiens, UniProt P01375); experiment: Tested for inhibition of Tumor necrosis factor, alpha in THP cells; format: functional, cell-based
T1 sequence (P01375 whole entry): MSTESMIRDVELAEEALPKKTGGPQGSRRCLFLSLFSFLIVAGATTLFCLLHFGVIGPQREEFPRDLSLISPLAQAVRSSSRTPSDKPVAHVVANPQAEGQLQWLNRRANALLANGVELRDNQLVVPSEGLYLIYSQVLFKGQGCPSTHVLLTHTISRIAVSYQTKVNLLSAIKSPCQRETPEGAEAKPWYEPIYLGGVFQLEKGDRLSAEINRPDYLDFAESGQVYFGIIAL
Method in brief: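 THP-1 cells preincubated with or without compound 30 min at 37 °C, 5% CO2, then stimulated with LPS (1 μg/mL final) for a further 18–24 h. Human TNF-α in supernatant measured by ELISA.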

[6] = Tested for plasma level after 90 min of 10 mg/kg dose administered in mice; format: ADME, organism-based; parameters: dose 10 mg/kg; settings: mouse, read-out: Activity
Method in brief: as §1

[7] = target: T1, Tumor necrosis factor; experiment: Tested for inhibition of Tumor necrosis factor, alpha in human whole blood; format: functional, tissue-based
Method in brief: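 Freshly drawn heparinized human whole blood mixed with compound serially diluted in human type AB serum, held 30 min at 37 °C, then stimulated ex vivo with E. coli LPS 0111:B4 (50 ng/mL final). Incubation 5 h at 37 °C. Plasma TNF-α quantified by ELISA, DELFIA or electrochemiluminescence against an on-plate standard curve. Duplicate 11-point curves fitted to a 4-parameter logistic. EC50 is the geometric mean over at least three donors.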

[8] = target: Mitogen-activated protein kinase 14 (Mus musculus, UniProt P47811); experiment: Kd value and murine Mitogen-activated protein kinase p38 alpha complex was calculated
Sequence of Mitogen-activated protein kinase 14 (P47811 whole entry): as the sequence (P47811 whole entry) above

[9] = target: Tumor necrosis factor (Mus musculus) (UniProt P06804); experiment: Tested for inhibition of Tumor necrosis factor, alpha in LPS-stimulated mice at a dose of 10 mg/kg; settings: at 10 mg/kg
[10] = Partition coefficient (logP); format: physicochemical; settings: octanol/water
[11] = system: Mus musculus; experiment: Tested for plasma level after 90 min of 10 mg/kg dose administered in mice; Not detected.; format: ADME, organism-based; parameters: dose 10 mg/kg; settings: in vivo, 1.5 h
Method in brief: as §1

Compound	Tm [2] [°C]	concentration at 1.5 h [3] [ng/mL]	concentration at 1.5 h [6] [ng/mL]	Kd [8] [nM]	logP [10]	Activity [11]	inhibition [1]	inhibition [4] [%]	EC50 [5] [nM]	EC50 [7] [nM]	inhibition [9] [%]
Cc1ccc(-n2nc(C(C)(C)C)cc2NC(=O)Nc2ccc(OCCN3C[C@H](C)O[C@@H](C)C3)c3ccccc23)cc1	62.1	25000	4200	0.096			inactive	50	16	770	
Cc1ccc(-n2nc(C(C)(C)C)cc2NC(=O)Nc2ccc(OCCN3CCSCC3)c3ccccc23)cc1	56.6			5.9							
Cc1ccc(-n2nc(C(C)(C)C)cc2NC(=O)Nc2ccc(OCCN3CCCCC3)c3ccccc23)cc1	55.4			14							
CCOc1ccc(NC(=O)Nc2cc(C(C)(C)C)nn2-c2ccc(C)cc2)c2ccccc12	55.5			11							
Cc1ccc(-n2nc(C(C)(C)C)cc2NC(=O)Nc2ccc(OCCc3cccnc3)c3ccccc23)cc1	59.8			0.52							
Cc1ccc(-n2nc(C(C)(C)C)cc2NC(=O)Nc2ccc(OCCc3ccncc3)c3ccccc23)cc1	62.4	30000		0.1				88	20	820	
Cc1ccc(-n2nc(C(C)(C)C)cc2NC(=O)Nc2ccc(OCCn3ccnc3)c3ccccc23)cc1	62.4	7000		0.074				81	36	1100	
COc1ccc(CCOc2ccc(NC(=O)Nc3cc(C(C)(C)C)nn3-c3ccc(C)cc3)c3ccccc23)cc1OC	57.3			3.5							
Cc1ccc(-n2nc(C(C)(C)C)cc2NC(=O)Nc2ccc(OCCN3C[C@@H](C)O[C@@H](C)C3)c3ccccc23)cc1	58.4			1.5							
Cc1ccc(-n2nc(C(C)(C)C)cc2NC(=O)Nc2ccc(OCCN3CC[S+]([O-])CC3)c3ccccc23)cc1	60.2	62800		0.4				84	50	1300	

Now from value to compound, other results behind:

Tm [2] [°C]	concentration at 1.5 h [3] [ng/mL]	concentration at 1.5 h [6] [ng/mL]	Kd [8] [nM]	logP [10]	Activity [11]	Compound	inhibition [1]	inhibition [4] [%]	EC50 [5] [nM]	EC50 [7] [nM]	inhibition [9] [%]
58.1			1.9			CC1(c2cc(NC(=O)Nc3ccc(OCCN4CCOCC4)c4ccccc34)n(-c3ccccc3)n2)CCCCC1					
61	38000	5400	0.23			CC(C)(C)c1cc(NC(=O)Nc2ccc(OCCN3CCOCC3)c3ccccc23)n(-c2ccccc2)n1		81	9	3400	57
56.6			3.4			CC(C)c1cc(NC(=O)Nc2ccc(OCCN3CCOCC3)c3ccccc23)n(-c2ccccc2)n1					
53			56			Cc1ccc(-n2nc(C(C)(C)CO)cc2NC(=O)Nc2ccc(OCCN3CCOCC3)c3ccccc23)cc1					
54.8			23			CC(C)(C)c1cc(NC(=O)Nc2ccc(OCCN3CCOCC3)c3ccccc23)n(C2CCCCC2)n1					
54.5			26			Cn1nc(C(C)(C)C)cc1NC(=O)Nc1ccc(OCCN2CCOCC2)c2ccccc12					
53.4			64			CC(=O)Nc1ccc(-n2nc(C(C)(C)C)cc2NC(=O)Nc2ccc(OCCN3CCOCC3)c3ccccc23)cc1					
59.1	80000		0.87			COc1ccc(-n2nc(C(C)(C)C)cc2NC(=O)Nc2ccc(OCCN3CCOCC3)c3ccccc23)cn1		40	42	> 10000	
60.9		1400	0.23			CC(C)(C)c1cc(NC(=O)Nc2ccc(OCCN3CCOCC3)c3ccccc23)n(-c2cccc(N)c2)n1	inactive		11	1600	
55.6			12			Cc1ccc(-n2nc(C(C)(C)C)cc2NC(=O)Nc2ccc(OCCN3CCNCC3)c3ccccc23)cc1					
55.9			9.9			CC(=O)Nc1cccc(-n2nc(C(C)(C)C)cc2NC(=O)Nc2ccc(OCCN3CCOCC3)c3ccccc23)c1					
61.3	54000	13000	0.18	3.6		Cc1ccc(-n2nc(C(C)(C)C)cc2NC(=O)Nc2ccc(OCCN3CCOCC3)c3ccccc23)cn1		87	19	530	86
61.4			0.16		Not Active	CC(C)(C)c1cc(NC(=O)Nc2ccc(OCCN3CCOCC3)c3ccccc23)n(-c2ccc(N)cc2)n1	inactive		9	440	
49.1			2400			O=C(Nc1ccc(OCCN2CCOCC2)c2ccccc12)Nc1ccnn1-c1ccccc1					
63.5	75000	30000		4.6		Cc1ccc(-n2nc(C(C)(C)C)cc2NC(=O)Nc2ccc(OCCN3CCOCC3)c3ccccc23)cc1 [DORAMAPIMOD]		84	18	780	63
53.4			64			CC(C)(C)c1cc(NC(=O)Nc2ccc(OCCN3CCOCC3)c3ccccc23)n(Cc2ccccc2)n1					
